Experimental data from ChEMBL document CHEMBL1221297, “Design, synthesis, and in vitro antiprotozoal, antimycobacterial activities of N-{2-[(7-chloroquinolin-4-yl)amino]ethyl}ureas” (Bioorg Med Chem, 2010).
Converted amounts (≈) assume the structure as drawn.

Tests used:
[1] = test system: Trypanosoma cruzi; assay: Antimicrobial activity against epimastigotes form of Trypanosoma cruzi MHOM/MX/1994/Ninoa after 72 hrs; assay type: functional, organism-based
Summary of the method: (§1)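 Parasites grown at 26 °C in Schneider's drosophila medium with 10% FBS and penicillin. 10,000 L. mexicana promastigotes or 20,000 T. cruzi epimastigotes per well, at 10, 5, 2.5 and 1.25 µg/mL. Untreated parasite cultures included. 72 h at 26 °C, then parasites counted directly in a Neubauer chamber. IC50 by probit analysis.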

[2] = test system: Leishmania mexicana; assay: Antimicrobial activity against promastigotes form of Leishmania mexicana MHOM/MX/ISETGS after 72 hrs; assay type: functional, organism-based; summary of the method: as §1
[3] = test system: Entamoeba histolytica; assay: Antimicrobial activity against Entamoeba histolytica HM-1:IMSS after 48 hrs; assay type: functional, organism-based
Summary of the method: (§2)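 Trophozoites (4 × 10⁴) exposed 48 h at 37 °C to increasing compound concentrations; DMSO-medium negative control. Then washed and subcultured 48 h in fresh drug-free medium before counting. IC50 by probit analysis; triplicate, repeated at least twice. Giardia grown in modified TYI-S-33 with 10% calf serum and bovine bile. Trichomonas and Entamoeba grown in TYI-S-33 with 10% bovine serum.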

[4] = test system: Giardia intestinalis; assay: Antimicrobial activity against Giardia intestinalis IMSS:0696:1 after 48 hrs; assay type: functional, organism-based; settings: Giardia duodenalis, IMSS:0696:1, 48 h; summary of the method: as §2
[5] = test system: Trichomonas vaginalis; assay: Antimicrobial activity against Trichomonas vaginalis GT3 after 48 hrs; assay type: functional, organism-based; settings: GT3, 48 h; summary of the method: as §2
[6] = test system: Mycobacterium tuberculosis; assay: Antimicrobial activity against Mycobacterium tuberculosis H37Rv ATTC 27294 by microplate alamar blue assay; assay type: functional, organism-based
Summary of the method: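 Inoculum from a log-phase culture adjusted to McFarland 1, then diluted 1:50 in Middlebrook 7H9 broth to 6 × 10⁶ CFU/mL and prepared just before inoculation. Compounds tested from […]. Ethambutol served as positive internal standard. MIC read by Alamar Blue. Done in triplicate.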

[7] = Cytotoxicity against african green monkey Vero cells after 72 hrs by MTT assay; assay type: cell-based; settings: chlorocebus sabaeus
Summary of the method: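 VERO cells (1.5 × 10⁴) grown in DMEM with 10% FBS at 37 °C, 5% CO₂. Seeded and grown 24–48 h, then treated at >80% confluence with 6.25–100 µg/mL (DMSO ≤0.05%) for 72 h. MTT added for 4 h at 37 °C. Formazan dissolved in acidified isopropanol and read at OD 540 nm. CC50 from triplicates.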

[8] = Selectivity index, ratio of CC50 for african green monkey Vero cells to IC50 for Giardia intestinalis IMSS:0696:1; assay type: functional
Summary of the method: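 SI computed as CC50 in VERO cells divided by IC50 against the parasite.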

Q: With `COc1ccc(NC(=O)NCCNc2ccnc3cc(Cl)ccc23)cc1` as the compound, how does the IC50 [1] read?
A: Its IC50 is > 50 µM.

Q: And the IC50 [2]?
A: Its IC50 is > 50 µM.

Q: What about the IC50 [3] of the same compound?
A: Its IC50 is 10.7 µM.

Q: And the IC50 [4]?
A: Its IC50 is 0.595 µM.

Q: And the IC50 [5]?
A: Its IC50 is 21.7 µM.

Q: What about the IC50 [6] of the same compound?
A: The IC50 was 8 µg/mL (≈ 21.6 µM).

Q: Which results are given for `O=C(NCCNc1ccnc2cc(Cl)ccc12)NC1CCCCC1`?
A: IC50 [1]: > 50 µM; IC50 [2]: > 50 µM; IC50 [3]: 6.93 µM; IC50 [4]: 1.65 µM; IC50 [5]: 66.7 µM; IC50 [6]: 8 µg/mL (≈ 23.1 µM)

Q: For `O=C(NCCNc1ccnc2cc(Cl)ccc12)Nc1ccccc1`, which IC50 [1] is on record?
A: The IC50 was > 50 µM.

Q: What about the IC50 [2] of the same compound?
A: Its IC50 is > 50 µM.

Q: What about the IC50 [3] of the same compound?
A: Its IC50 is 5.37 µM.

Q: What about the IC50 [4] of the same compound?
A: Its IC50 is 1.17 µM.

Q: What about the IC50 [5] of the same compound?
A: The IC50 was 46 µM.

Q: And the IC50 [6]?
A: Its IC50 is 8 µg/mL (≈ 23.5 µM).

Q: With `O=C(NCCNc1ccnc2cc(Cl)ccc12)Nc1ccc(Cl)cc1` as the compound, how does the IC50 [1] read?
A: The IC50 was 50 µM.

Q: And the IC50 [2]?
A: The IC50 was 50 µM.

Q: And the IC50 [3]?
A: Its IC50 is 6.87 µM.

Q: What about the IC50 [4] of the same compound?
A: The IC50 was 0.267 µM.

Q: What about the IC50 [5] of the same compound?
A: The IC50 was 9.59 µM.

Q: What about the IC50 [6] of the same compound?
A: The IC50 was 4 µg/mL (≈ 10.7 µM).

Q: What does the source list for `O=C(NCCNc1ccnc2cc(Cl)ccc12)Nc1ccc(F)cc1`?
A: IC50 [1]: > 50 µM; IC50 [2]: > 50 µM; IC50 [3]: 17.7 µM; IC50 [4]: 0.927 µM; IC50 [5]: 23.2 µM; IC50 [6]: 8 µg/mL (≈ 22.3 µM)

Q: Which results are given for `CCOc1ccc(NC(=O)NCCNc2ccnc3cc(Cl)ccc23)cc1`?
A: IC50 [1]: 50 µM; IC50 [2]: 50 µM; IC50 [3]: 5.93 µM; IC50 [4]: 0.339 µM; IC50 [5]: 30.1 µM; IC50 [6]: 8 µg/mL (≈ 20.8 µM)

Q: With `CCCCOc1ccc(NC(=O)NCCNc2ccnc3cc(Cl)ccc23)cc1` as the compound, how does the IC50 [1] read?
A: Its IC50 is 50 µM.

Q: What about the IC50 [2] of the same compound?
A: Its IC50 is 9.9 µM.

Q: What about the IC50 [3] of the same compound?
A: Its IC50 is 3.64 µM.

Q: What about the CC50 at 72 h [7] of the same compound?
A: Its CC50 at 72 h is 5 µM.

Q: And the IC50 [4]?
A: The IC50 was 0.008 µM.

Q: What about the IC50 [5] of the same compound?
A: Its IC50 is 8.44 µM.

Q: And the IC50 [6]?
A: Its IC50 is 2 µg/mL (≈ 4.84 µM).

Q: And the “Ratio CC50/IC50” value [8]?
A: The value was 625.

Q: With `O=C(NCCNc1ccnc2cc(Cl)ccc12)Nc1ccc([N+](=O)[O-])cc1` as the compound, how does the IC50 [1] read?
A: The IC50 was 50 µM.

Q: And the IC50 [2]?
A: The IC50 was 50 µM.

Q: And the IC50 [3]?
A: Its IC50 is 10.6 µM.

Q: What about the IC50 [4] of the same compound?
A: Its IC50 is 1.75 µM.

Q: And the IC50 [5]?
A: Its IC50 is 12 µM.

Q: And the IC50 [6]?
A: The IC50 was 8 µg/mL (≈ 20.7 µM).

Q: For `NCCNc1ccnc2cc(Cl)ccc12`, which IC50 [1] is on record?
A: Its IC50 is > 50 µM.

Q: What about the IC50 [2] of the same compound?
A: Its IC50 is > 50 µM.

Q: What about the IC50 [3] of the same compound?
A: The IC50 was 14.6 µM.

Q: And the IC50 [4]?
A: The IC50 was 1.25 µM.

Q: And the IC50 [5]?
A: The IC50 was 23 µM.

Q: What about the IC50 [6] of the same compound?
A: The IC50 was 8 µg/mL (≈ 36.1 µM).

Q: With `O=C(Cn1ccnc1[N+](=O)[O-])NCc1ccccc1` [BENZNIDAZOLE] as the compound, how does the IC50 [1] read?
A: Its IC50 is 34.4 µM.

Q: For `CCN(CC)CCCC(C)Nc1ccnc2cc(Cl)ccc12` (stereo unspecified) [CHLOROQUINE], which IC50 [1] is on record?
A: Its IC50 is > 50 µM.

Q: What about the IC50 [2] of the same compound?
A: Its IC50 is > 50 µM.

Q: And the IC50 [3]?
A: The IC50 was 9.58 µM.

Q: What about the IC50 [4] of the same compound?
A: Its IC50 is 0.401 µM.

Q: And the IC50 [5]?
A: Its IC50 is 30 µM.

Q: And the IC50 [6]?
A: Its IC50 is > 8 µg/mL.

Q: With `CC[C@@H](CO)NCCN[C@@H](CC)CO` [ETHAMBUTOL] as the compound, how does the IC50 [6] read?
A: The IC50 was 4 µg/mL (≈ 19.6 µM).

Q: For `N=C(N)c1ccc(OCCCCCOc2ccc(C(=N)N)cc2)cc1` [PENTAMIDINE], which IC50 [2] is on record?
A: Its IC50 is 13.3 µM.

Q: With `CC(C)CCOc1ccc(NC(=S)Nc2ccc(OCCC(C)C)cc2)cc1` [TIOCARLIDE] as the compound, how does the IC50 [6] read?
A: Its IC50 is 4 µg/mL (≈ 9.99 µM).
